Sampled rows, rich in hits. Any-hit rate of the full collection: about 2.5%.
SENP1 inh = human SENP1 catalytic domain inhibitors, primary screen, biochemical, FRET, uHTS | recombinant SENP1 catalytic domain, CyPet-SUMO1-YPet FRET cleavage | Sentrin-specific protease 1 (Homo sapiens), Q9P0U3 | AID 624204, 2012 | inhibition, % at 10 µM | hit rate 0.21% among 360,000;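 active means inhibition at least 30% at 10 µM, raw YFP signal under a set limit, fluorescence ratio 0.5 to 1.5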
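Test system: recombinant human SENP1 catalytic domain, His6-tagged / Medium: pH 8 Tris buffer with EDTA, NaCl, BME, BSA, NP40, catalase / Also added: SUMO1 FRET substrate flanked by Cypet and Ypet, 25 nM / Times: 50 min reaction at room temperature / Signal: FRET, CFP and YFP emission / Control set: no-enzyme low control and enzyme-plus-DMSO high control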
SENP6 block = SENP6 protease inhibitors, primary screen, biochemical, luminescence, uHTS | Recombinant SENP6 catalytic domain, aminoluciferin luminescence | AID 2599, 2010 | inhibition, % at 10 µM | hit rate 1.8% among 330,000 | Sentrin-specific protease 6 (Homo sapiens), Q9GZR1;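 active means inhibition above about 50% at the single tested dose, limit read from the data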
Target sequence (Q9GZR1 628-1112 limits assumed): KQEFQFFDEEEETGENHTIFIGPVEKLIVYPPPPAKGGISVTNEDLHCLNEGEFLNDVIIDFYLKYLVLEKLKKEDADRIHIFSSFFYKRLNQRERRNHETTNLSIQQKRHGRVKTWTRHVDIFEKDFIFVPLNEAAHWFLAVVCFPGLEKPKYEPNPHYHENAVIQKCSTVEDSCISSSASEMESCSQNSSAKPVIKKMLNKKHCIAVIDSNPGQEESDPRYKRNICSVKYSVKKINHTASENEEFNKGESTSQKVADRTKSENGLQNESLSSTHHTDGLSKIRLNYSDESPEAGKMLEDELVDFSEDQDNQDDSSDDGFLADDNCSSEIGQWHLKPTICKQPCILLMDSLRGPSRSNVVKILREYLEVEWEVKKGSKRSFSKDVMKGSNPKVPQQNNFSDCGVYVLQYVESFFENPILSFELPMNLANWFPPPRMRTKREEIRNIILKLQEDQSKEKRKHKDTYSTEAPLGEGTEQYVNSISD
SENP7 inh = SENP7 protease inhibitors, primary screen, biochemical, luminescence, uHTS; hit rate 1.5% among 330,000; recombinant SENP7, Z-RLRGG-aminoluciferin luminescence, 40 min; inhibition, % at 5 µM; Sentrin-specific protease 7 (Homo sapiens), Q9BQF6;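 active means inhibition above about 50% at the single test dose, limit read from the data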
SENP8 block-1 = human SENP8 protease inhibitors, primary screen, biochemical, fluorescence, Nedd8 protein substrate, uHTS. Sentrin-specific protease 8 (Homo sapiens), Q96LD8. recombinant SENP8. inhibition, % at 20 µM. hit rate 0.64% among 360,000. AID 602440, 2012; in the data active means inhibition mostly above about 40%, no sharp cut-off; inactive means mostly below about 27%
SENP8 block-2 = SENP8 protease inhibitors, primary screen, biochemical, luminescence | Sentrin-specific protease 8 (Homo sapiens), Q96LD8 | hit rate 1.2% among 330,000 | AID 2540, 2010 | purified SENP8, Z-RLRGG-aminoluciferin cleavage | inhibition, % at 10 µM; in the data active means inhibition above about 50%
SENP8 conf = SENP8 protease inhibitors, retest, confirmation, biochemical, luminescence, single concentration; shares compounds with SENP7 inh; Recombinant SENP8, Z-RLRGG-aminoluciferin luminescence, 60 min; inhibition, % at 12.5 µM; hit rate 40% among 6,200; AID 488912, 2010;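 active means mean inhibition across replicates above about 50%, limit read from the data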
SENP6 conf = SENP6 protease inhibitors, confirmation, biochemical, luminescence, single concentration. inhibition, % at 12.5 µM. recombinant SENP6, Z-RLRGG-aminoluciferin luminescence. hit rate 58% among 6,200. AID 488915, 2010. shares compounds with SENP7 inh
SENP7 confirm = SENP7 protease inhibitors, retest, confirmation, biochemical, luminescence, single concentration; inhibition, % at 12.5 µM; hit rate 69% among 6,200; shares compounds with SENP7 inh; recombinant SENP7, Z-RLRGG-aminoluciferin luminescence, 40 min
Casp3 select = caspase-3 protease inhibitors, confirmation, selectivity assay for SENP inhibitor project, biochemical, single concentration. shares compounds with SENP7 inh. purified caspase-3, Z-DEVD-aminoluciferin luminescence, 60 min. inhibition, % at 12.5 µM. hit rate 60% among 6,200. AID 488918, 2010;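 active means mean inhibition above about 50%, limit read from the data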
Target sequence (P42574 28-227 limits assumed): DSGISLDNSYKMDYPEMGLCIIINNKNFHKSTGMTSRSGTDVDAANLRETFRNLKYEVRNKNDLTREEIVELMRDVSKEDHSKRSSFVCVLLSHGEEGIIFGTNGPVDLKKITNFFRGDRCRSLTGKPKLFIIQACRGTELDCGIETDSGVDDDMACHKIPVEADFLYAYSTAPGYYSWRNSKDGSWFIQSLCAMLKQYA
SENP luc ctr = luminescence interference (SENP counter-screen). Pre-incubated SENP8/Z-RLRGG-aminoluciferin, luciferase luminescence interference. inhibition, % at 12.5 µM. hit rate 39% among 6,200. shares compounds with SENP7 inh. AID 488919;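 active means mean inhibition above about 50% when retested at one dose, limit read from the data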
Each line names hits and unclear results; the compound was inactive in the other large screens (follow-up assays come after a bar, where shown).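 How the source made its calls, unless noted: active means mean inhibition above about 50% in the one-dose retest (limit read from the data); inactive means the rest.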

Cc1ccc(S(=O)(=O)N2CCN(C(=O)CCC(=O)Nc3ccc(Br)c(C)c3)CC2)cc1	none (no result: SENP6 block, SENP7 inh, SENP8 block-2)
Cn1cc(C(=O)Nc2ccc(F)c(Cl)c2)cn1	none
CN=c1scc(C)n1/N=C/c1ccc(O)cc1O	SENP6 block 77.9, SENP7 inh 77.5, SENP8 block-2 76.5 | SENP8 conf 90.3 | SENP6 conf 88.3 | SENP7 confirm 99.1 | Casp3 select 88.0 | SENP luc ctr 85.6
COc1ccc(CNC(=O)CCc2c(C)nc3ncnn3c2C)cc1	none
CN(C)c1ncccc1-c1nc2ccccc2s1	none
NC(=O)c1ccccc1N/C=C/C(=O)c1cccs1	SENP6 block 92, SENP7 inh 76, SENP8 block-2 81 | SENP8 conf inactive | SENP6 conf 90 | SENP7 confirm 98 | Casp3 select 94 | SENP luc ctr 88
Cc1ccc2oc(C(=O)Nc3nnc(C)s3)c(C)c2c1	SENP7 inh 59 | SENP8 conf inactive | SENP6 conf inactive | SENP7 confirm inactive | Casp3 select inactive | SENP luc ctr inactive
O=C1CC(N2CCN(Cc3ccc4c(c3)OCO4)CC2)C(=O)N1c1ccccc1 (stereo not given)	SENP7 inh 62 | SENP8 conf inactive | SENP6 conf inactive | SENP7 confirm inactive | Casp3 select inactive | SENP luc ctr inactive
CSCCC(NC(=O)C1CCC(C)CC1)C(=O)NCCN1CCC(C)CC1 (stereo not given)	none
Cc1ccc(N=Nc2cc(C)ccc2N)cc1	SENP6 block 99, SENP7 inh 100, SENP8 block-2 98 | SENP8 conf 99 | SENP6 conf 100 | SENP7 confirm 103 | Casp3 select 97 | SENP luc ctr 96
Nc1ncc(Br)cc1N=Cc1ccccc1	SENP6 block 71.9 | SENP8 conf inactive | SENP6 conf inactive | SENP7 confirm inactive | Casp3 select inactive | SENP luc ctr inactive
CCOc1ccc(NC(=O)c2[nH]c(C)c(C(C)=O)c2C)cc1	SENP6 block 50, SENP7 inh 59 | SENP8 conf 57 | SENP6 conf 50 | SENP7 confirm 81 | Casp3 select 75 | SENP luc ctr 62
COc1ccc(-c2ccc(SCC(=O)NC3CCCCC3)nn2)cc1	none
O=C(Nc1ccc(Cl)cc1)Nc1ccccc1C(=O)NCc1ccco1	SENP6 block 91, SENP7 inh 96, SENP8 block-2 84 | SENP8 conf 80 | SENP6 conf 81 | SENP7 confirm 99 | Casp3 select 78 | SENP luc ctr 78
O=C(CC1Nc2cccc3cccc(c23)NC1=O)Nc1ccc(F)cc1 (stereo not given)	SENP6 block 87, SENP8 block-2 60 | SENP8 conf inactive | SENP6 conf inactive | SENP7 confirm inactive | Casp3 select inactive | SENP luc ctr inactive
O=C(NCc1cccnc1)c1cc(C2CCCCN2S(=O)(=O)c2ccc(F)cc2F)on1 (stereo not given)	none (no result: SENP6 block, SENP7 inh, SENP8 block-2)
O=C(Nc1nnc(SCc2ccccc2)s1)c1cccs1	SENP6 block 86.4, SENP7 inh 52.7, SENP8 block-2 69.1 | SENP8 conf inactive | SENP6 conf inactive | SENP7 confirm inactive | Casp3 select inactive | SENP luc ctr inactive
CCOC(=O)[C@@H]1[C@H]2COc3ccccc3[C@@H]2N2C(=O)N(c3cccc(F)c3)C(=O)[C@]12C	none
CCOc1ccc(C(=O)Nc2ccccc2-c2ccccc2)cc1Cl	none
CCOCC(=O)Nc1cc(C(=O)Nc2cc(C)cc(C)c2)ccc1Cl	SENP7 inh 93, SENP8 block-2 79 (no result: SENP1 inh, SENP8 block-1) | SENP8 conf 83 | SENP6 conf 54 | SENP7 confirm 90 | Casp3 select 89 | SENP luc ctr inactive
O=C(NCCOc1ccccc1)c1ccc2c(c1)OCO2	SENP6 block 69 | SENP8 conf 50 | SENP6 conf inactive | SENP7 confirm 85 | Casp3 select 80 | SENP luc ctr 69
Cc1ccc(N2C(=O)CC(NNc3nc4ccccc4s3)C2=O)cc1 (stereo not given)	none
Cc1ccc(S(=O)(=O)c2nc(S(=O)(=O)c3ccccc3)sc2N2CCN(C)CC2)cc1	none
CCc1ccc2c(c1)c1nc(C)sc1n2CC(=O)OC	none
CCOC(=O)CSc1ccc(-c2nc3cc(C)c(C)cc3[nH]2)cn1	none
Cc1ccccc1CC1SC(N)=NC1=O (stereo not given)	none
Cc1ccc(S(=O)(=O)N2CCC(C(N)=O)CC2)cc1[N+](=O)[O-]	none
CCCc1cc(=O)oc2cc(C)cc(OCC(=O)Nc3ccccn3)c12	none
Cc1occc1C(=O)N/N=C/C(Br)=C/c1ccccc1	SENP6 block 92, SENP7 inh 89, SENP8 block-2 84 | SENP8 conf 66 | SENP6 conf 92 | SENP7 confirm 99 | Casp3 select 88 | SENP luc ctr inactive
Cc1csc(NC(=O)CSc2nnc(Cn3c(=O)sc4ccccc43)n2-c2ccccc2)n1	none
COc1ccc(CCNC(=O)C2CCCN(S(=O)(=O)c3cnc[nH]3)C2)cc1OC (stereo not given)	none
O=C(/C=C/c1ccccc1)Nc1cccnc1	SENP6 block 66, SENP7 inh 76, SENP8 block-2 51 | SENP8 conf inactive | SENP6 conf 57 | SENP7 confirm 90 | Casp3 select 84 | SENP luc ctr 72
COc1ccc(C(=O)Nc2ccccc2C(=O)O)cc1Cl	SENP6 block 97, SENP7 inh 92, SENP8 block-2 94 | SENP8 conf 96 | SENP6 conf 97 | SENP7 confirm 101 | Casp3 select 95 | SENP luc ctr 96
C=CCOC(=O)c1sc(NC(=O)c2ccc(OC)cc2)nc1C	SENP7 inh 69 | SENP8 conf inactive | SENP6 conf inactive | SENP7 confirm inactive | Casp3 select inactive | SENP luc ctr inactive
CC(C)OC(=O)Cn1nc(C(c2ccccc2)c2ccccc2)oc1=O	none
